Data set [1] has as its system Rattus norvegicus. Put plainly: The dosage at which 50% of the animals were cataleptic was measured after (ip) administration in male Sprague-Dawley rats. It counts as functional. The method, boiled down:
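Eight rats per dose level were tested. Both forelimbs were placed on a 7-cm-high horizontal bar, and failure to step off within 60 s counted as cataleptic. Testing was done 1, 2, 4, 8 and 24 h post-dose. ED50 with 95% confidence interval came from probit analysis of each compound's peak cataleptic effect.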

Data set [2] can be described thus: The acute toxicity was assessed after (ip) administration in male Sprague-Dawley rats. It is filed as organism-based. The note with it: rat, in vivo.
For data set [3], the system named is Rattus norvegicus. Put plainly: In vivo blocking of apomorphine induced hyperactivity following 1 mg/kg i.p. in rats after 60 min. The conditions noted are these: ip, 1 h, route intraperitoneal. It counts as functional. A digest of the protocol:
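Male Sprague-Dawley rats (250-300 g) were dosed ip with test compound in saline or water 60 min before apomorphine 1 mg/kg sc into the neck. Behavior was scored at 5, 20, 40 and 60 min. It was calculated by Theil's method with Sen's tie correction, with a 90% confidence interval.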

Data set [4] deals with Rattus norvegicus. The data set is described as follows: In vivo blocking of apomorphine induced stereotypies following 1 mg/kg i.p. in rats after 60 min. It is filed as functional. The note with it: ip, 1 h, route intraperitoneal. A digest of the protocol:
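Male Sprague-Dawley rats (250-300 g) received test compound ip in saline or water 60 min before sc apomorphine 1 mg/kg given into the neck. Stereotypy strength was scored at 5, 20, 40 and 60 min. It was derived by Theil's method with Sen's correction for ties, with a 90% confidence interval.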

The ED50 is the dose at which the effect has come halfway, by size or by number of responders. Low readings indicate an effect at a small dose, high ones a need for a large dose. One may read the LD50 as the dose at which mortality reaches 50%. Low values mean greater toxicity, high ones lower toxicity.

In the case of `CCN1CCCC1CNC(=O)c1c(OC)c(Br)cc(Br)c1OC.Cl` (stereo not drawn), the ED50 in data set [1] was found to be 8.2 µmol/kg; in data set [3], 1.15 µmol/kg; in data set [4], 4.6 µmol/kg. The compound also registered an LD50 in data set [2] of 177 µmol/kg.

On to `CCN(CC1CCCN1CC)C(=O)c1c(OC)c(Br)cc(Br)c1OC` (stereo not drawn), for which the ED50 in data set [3] and in data set [4] was over 80 µmol/kg each time.

On to `CCOc1cccc(OCC)c1C(=O)NCC1CCCN1CC` (stereo not drawn), for which the values for the ED50 in data set [3] and in data set [4] were 23.4 µmol/kg and over 40 µmol/kg, respectively.

For the compound `CCOc1ccc(Br)c(OCC)c1C(=O)NC[C@@H]1CCCN1CC.Cl`, the ED50 in data set [1] turned out to be 8.9 µmol/kg; in data set [3], 0.47 µmol/kg; in data set [4], 1.9 µmol/kg. The same compound displayed a median lethal dose (LD50) in data set [2] of 206 µmol/kg.

As for `CCN1CCC[C@H]1CNC(=O)c1c(OC)ccc(Br)c1OC.Cl`, the median effective dose (ED50) in data set [1] is 24.5 µmol/kg. Further, the LD50 in data set [2] stood at 794 µmol/kg.

For `CCN1CCC[C@@H]1CNC(=O)c1c(OC)ccc(Br)c1OC`, the ED50 in data set [3] is 120 µmol/kg; in data set [4], over 196 µmol/kg.

For `COc1ccc(Br)c(OC)c1C(=O)NCC1CCCN1` (stereo not drawn), the ED50 in data set [3] came to 47 µmol/kg; in data set [4], 100 µmol/kg.

As to `CCN1CCC[C@H]1CNC(=O)c1c(OC)c(Br)cc(Br)c1OC`, the ED50 turned out to be 5.3 µmol/kg in data set [1], 0.44 µmol/kg in data set [3] and 2.1 µmol/kg in data set [4].

With `CCN1CCCC1CNC(=O)c1c(OC)ccc(Br)c1OC.Cl` (stereo not drawn), the 50% effective dose (ED50) in data set [1] stood at 47 µmol/kg; in data set [3], 12.8 µmol/kg; in data set [4], 21.3 µmol/kg. The 50% lethal dose (LD50) in data set [2] came to 817 µmol/kg.

On to `O=C(CCCN1CCC(O)(c2ccc(Cl)cc2)CC1)c1ccc(F)cc1` [HALOPERIDOL], for which the figures for the ED50 in data set [1], in data set [3] and in data set [4] were 0.67 µmol/kg, 0.29 µmol/kg and 0.27 µmol/kg, respectively.

As for `CCN1CCCC1CNC(=O)c1cc(S(N)(=O)=O)ccc1OC` (stereo not drawn) [SULPIRIDE], the median effective dose (ED50) in data set [1] was found to be 161 µmol/kg; in data set [3] it was 65.6 µmol/kg; in data set [4], 212 µmol/kg.

On to `CCOc1ccc(Br)c(OCC)c1C(=O)NCC1CCCN1CC` (stereo not drawn), for which the 50% effective dose (ED50) amounted to 15.7 µmol/kg in data set [1], 1.1 µmol/kg in data set [3] and 4.7 µmol/kg in data set [4].

As to `CCN1CCCC1CNC(=O)c1c(OC)c(Cl)cc(Br)c1OC` (stereo not drawn), the 50% effective dose (ED50) in data set [1] worked out at 5 µmol/kg; in data set [3], 3.9 µmol/kg; in data set [4] it was 7.3 µmol/kg. In data set [2], the LD50 amounted to 206 µmol/kg.

Take `CCN1CCCC1CNC(=O)c1c(OC)ccc(Cl)c1OC` (stereo not drawn): the ED50 came out at 30.8 µmol/kg in data set [3] and 42.7 µmol/kg in data set [4].

Regarding `CCN1CCCC1CNC(=O)c1c(OC)c(Cl)cc(Cl)c1OC` (stereo not drawn), the values for the ED50 in data set [1], in data set [3] and in data set [4] were 16.8 µmol/kg, 3.1 µmol/kg and 5.4 µmol/kg, respectively. This compound registered a 50% lethal dose (LD50) in data set [2] of 224 µmol/kg.

Take `CCN1CCCC1CNC(=O)c1c(Cl)cccc1Cl` (stereo not drawn): the ED50 in data set [3] and in data set [4] was over 80 µmol/kg throughout.

`CCN1CCC[C@@H]1CNC(=O)c1c(OC)c(Br)cc(Br)c1OC` yielded an LD50 in data set [2] of 159 µmol/kg. Further, the results for the ED50 in data set [3] and in data set [4] were 13.1 µmol/kg and over 82 µmol/kg, respectively.

In data set [2], `CCN1CCCC1CNC(=O)c1c(OC(C)C)cccc1OC(C)C.Cl` (stereo not drawn) yielded a median lethal dose (LD50) of about 160 µmol/kg. Besides, the ED50 in data set [3] and in data set [4] was over 80 µmol/kg each time.

Turning to `CCOc1ccc(Cl)c(OCC)c1C(=O)NCC1CCCN1CC` (stereo not drawn), the median effective dose (ED50) amounted to 31 µmol/kg in data set [1], 2.8 µmol/kg in data set [3] and 7.2 µmol/kg in data set [4].

For the compound `CCN1CCC[C@H]1CNC(=O)c1c(OC)ccc(Cl)c1OC.Cl`, the LD50 in data set [2] is about 826 µmol/kg. In addition, the median effective dose (ED50) in data set [3] turned out to be 5.6 µmol/kg; in data set [4], 11.7 µmol/kg.

The values are drawn from ChEMBL document CHEMBL1121964, “Potential neuroleptic agents. 2,6-Dialkoxybenzamide derivatives with potent dopamine receptor blocking activities” (J Med Chem, 1982).
